Results reported in ChEMBL document CHEMBL1126566, “Studies on analogues of classical antifolates bearing the naphthoyl group in place of benzoyl in the side chain” (J Med Chem, 1993).
Substitutions are numbered along the chain they refer to.

What was measured:
Mus musculus [1] = assay: Antitumor activity against E0771 mammary adenocarcinoma in mice at 100 mg/kg(5 days) was determined and […] at day 14 was reported; format: functional
Mus musculus [2] = assay: Antitumor activity against E0771 mammary adenocarcinoma in mice at 100 mg/kg(5 days) was determined and […] at day 7 was reported; format: functional
L1210 [3] = assay: Tested for the ability to inhibit growth in vitro against L1210; format: functional, cell-based; conditions: Mus musculus
Mus musculus [4] = assay: Antitumor activity against E0771 mammary adenocarcinoma in mice at 150 mg/kg(5 days) was determined and […] at day 7 was reported; format: functional
HL-60 = assay: Tested for the ability to inhibit growth in vitro against HL60; format: functional, cell-based; conditions: Homo sapiens
[5] = Ratio of Vmax and Km against CCRF-CEM Folyl-polyglutamate synthetase; format: ADME; conditions: human
Procedure, shortened: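 Substrate assay with CCRF-CEM FPGS. Analogue replaced aminopterin at 0–100 μM (0–200 μM for one analogue). Buffer held 5 mM ATP, 10 mM MgCl₂, 4 mM L-[³H]Glu, pH 8.4, 37 °C. Ligated glutamate was separated on DEAE-cellulose. Assays were run in duplicate or triplicate within linear enzyme and time ranges, and each experiment was repeated. Vmax (relative to aminopterin) and Km give V/K.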

L1210 [6] = assay: Tested for transport into L1210 cells measured as cell influx; format: functional, cell-based, Mus musculus
Mus musculus [7] = assay: Antitumor activity against E0771 mammary adenocarcinoma in mice at 100 mg/kg(5 days) was determined and tumor volume at day 14 was reported; format: functional
Procedure, shortened: (§1)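 Mice bearing implanted E0771 mammary adenocarcinoma, five per test group. Dosing was daily for 5 days, starting on day 3 after implantation. Tumor volume (mm³) was calculated as 4/3πr³ and is also expressed as treated/control (%).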

Dihydrofolate reductase [8] = biological target: T1, Dihydrofolate reductase (Mus musculus, UniProt P00375); assay: Inhibitory activity of Dihydrofolate reductase in L1210 cells; format: cell-based
T1 sequence (P00375 whole entry): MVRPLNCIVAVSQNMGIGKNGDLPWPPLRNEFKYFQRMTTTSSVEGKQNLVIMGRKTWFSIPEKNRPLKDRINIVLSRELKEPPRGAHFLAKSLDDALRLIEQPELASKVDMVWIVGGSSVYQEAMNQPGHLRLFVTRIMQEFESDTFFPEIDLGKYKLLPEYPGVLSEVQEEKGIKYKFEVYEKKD

Mus musculus [9] = assay: Antitumor activity against E0771 mammary adenocarcinoma in mice at 100 mg/kg(5 days) was determined and tumor volume at day 10 was reported; format: functional; procedure, shortened: as §1
Mus musculus [10] = assay: Antitumor activity against E0771 mammary adenocarcinoma in mice at 100 mg/kg(5 days) was determined and […] at day 10 was reported; format: functional
Mus musculus [11] = assay: Antitumor activity against E0771 mammary adenocarcinoma in mice at 150 mg/kg(5 days) was determined and tumor volume at day 10 was reported; format: functional; procedure, shortened: as §1
[12] = Activity relative to saturating aminopterine at 100 uM against CCRF-CEM Folyl-polyglutamate synthetase; format: ADME; conditions: human
Procedure, shortened: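 FPGS from CCRF-CEM cells: freeze-thawed lysates fractionated by (NH₄)₂SO₄ (0–40% saturation pellet) and gel sieving, stored at –90 °C in 20% glycerol, free of detectable γ-glutamyl hydrolase. Product was separated on DEAE-cellulose minicolumns. Run in duplicate or triplicate, and each experiment was repeated at least once.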

Mus musculus [13] = assay: Antitumor activity against E0771 mammary adenocarcinoma in mice at 150 mg/kg(5 days) was determined and tumor volume at day 14 was reported; format: functional; procedure, shortened: as §1
CCRF-CEM = assay: Percent inhibition of Folyl-polyglutamate synthase from CCRF-CEM cells; format: cell-based; set-up: concentration or dose not given beside the values; conditions: Homo sapiens, dose or concentration not given here
Procedure, shortened: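 FPGS was partially purified from CCRF-CEM cells by (NH₄)₂SO₄ fractionation and gel sieving, with no detectable γ-glutamyl hydrolase. Product was separated on DEAE-cellulose. Percent inhibition is reported.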

Mus musculus [14] = assay: Antitumor activity against E0771 mammary adenocarcinoma in mice at 100 mg/kg(5 days) was determined and tumor volume at day 7 was reported; format: functional; procedure, shortened: as §1
CCRF S-180 = assay: Tested for the ability to inhibit growth in vitro against S180; format: functional, cell-based; conditions: Mus musculus
Mus musculus [15] = assay: Antitumor activity against E0771 mammary adenocarcinoma in mice at 150 mg/kg(5 days) was determined and […] at day 14 was reported; format: functional
[16] = biological target: T2, Folylpolyglutamate synthase, mitochondrial (Mus musculus) (UniProt P48760); assay: Specific activity of L1210 Folyl-polyglutamate synthase
T2 sequence (whole entry): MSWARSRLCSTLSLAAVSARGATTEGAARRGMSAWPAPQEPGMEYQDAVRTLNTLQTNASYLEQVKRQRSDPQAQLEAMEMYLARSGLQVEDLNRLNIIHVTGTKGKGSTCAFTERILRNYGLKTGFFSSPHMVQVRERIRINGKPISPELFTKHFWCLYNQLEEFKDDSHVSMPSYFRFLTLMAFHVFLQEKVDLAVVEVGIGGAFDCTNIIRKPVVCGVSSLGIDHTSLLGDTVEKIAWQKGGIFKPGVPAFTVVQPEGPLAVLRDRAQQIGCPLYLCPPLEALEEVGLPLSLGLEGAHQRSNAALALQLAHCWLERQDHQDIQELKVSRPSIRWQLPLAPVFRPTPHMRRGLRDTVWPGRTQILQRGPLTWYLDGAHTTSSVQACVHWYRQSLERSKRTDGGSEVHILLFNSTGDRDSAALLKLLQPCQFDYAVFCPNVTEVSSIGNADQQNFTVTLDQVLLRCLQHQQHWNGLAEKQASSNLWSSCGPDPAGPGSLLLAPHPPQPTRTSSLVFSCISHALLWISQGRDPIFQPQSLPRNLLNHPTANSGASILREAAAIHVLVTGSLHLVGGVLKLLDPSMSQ
Procedure, shortened: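 FPGS from L1210 cells was assayed by [³H]glutamate ligation, like the human enzyme assay. Each folate substrate was at 100 μM, and only specific activity was measured.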

Dihydrofolate reductase [17] = biological target: T3, Dihydrofolate reductase (Rattus norvegicus, UniProt Q920D2); assay: Tested for inhibition against rat liver DHFR (dihydrofolate reductase)
T3 sequence (Q920D2 whole entry): T1 sequence (P00375 whole entry) with P27L, R85Q, R99K, I115V, G155E, V170I

Mus musculus [18] = assay: Antitumor activity against E0771 mammary adenocarcinoma in mice at 150 mg/kg(5 days) was determined and […] at day 10 was reported; format: functional
Dihydrofolate reductase [19] = biological target: T4, Dihydrofolate reductase (Pneumocystis carinii, UniProt P16184); assay: Tested for inhibition against Pneumocystis carinii DHFR (dihydrofolate reductase)
T4 sequence (P16184 whole entry): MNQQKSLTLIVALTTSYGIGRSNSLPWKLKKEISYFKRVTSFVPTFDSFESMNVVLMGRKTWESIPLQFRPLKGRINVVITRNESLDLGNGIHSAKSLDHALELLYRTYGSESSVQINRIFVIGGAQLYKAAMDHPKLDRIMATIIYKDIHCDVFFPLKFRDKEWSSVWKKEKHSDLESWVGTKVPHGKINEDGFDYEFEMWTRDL

Mus musculus [20] = assay: Antitumor activity against E0771 mammary adenocarcinoma in mice at 150 mg/kg(5 days) was determined and tumor volume at day 7 was reported; format: functional; procedure, shortened: as §1
Dihydrofolate reductase [21] = biological target: T4, Dihydrofolate reductase; assay: Tested for inhibition against Dihydrofolate reductase from Pneumocystis carinii

| SMILES | IC50 (L1210 [3]) [nM] | IC50 (HL-60) [nM] | Ki (L1210 [6]) [nM] | Ki (Dihydrofolate reductase [8]) [nM] | Relative Vmax [12] | inhibition (CCRF-CEM) [%] | IC50 (CCRF S-180) [nM] | further results |
| --- | --- | --- | --- | --- | --- | --- | --- | --- |
| CN(Cc1cnc2nc(N)nc(N)c2n1)c1ccc(C(=O)NC(CCC(=O)O)C(=O)O)c2ccccc12 (centres undefined) | 9 | 3.3 | 1040 | 0.00522 | 0.27 | 3 | 9.3 | T/C (Mus musculus [1]): 48%; T/C (Mus musculus [2]): 37%; T/C (Mus musculus [4]): 28%; V/K [5]: 0.0033; Tumor volume (Mus musculus [7]): 839 mm**3; Tumor volume (Mus musculus [9]): 268 mm**3; T/C (Mus musculus [10]): 43%; Tumor volume (Mus musculus [11]): 144 mm**3; Tumor volume (Mus musculus [13]): 493 mm**3; Tumor volume (Mus musculus [14]): 82 mm**3; T/C (Mus musculus [15]): 28%; Specific activity (pM hr-1 (mg of protein)-1) [16]: 0.18; IC50 (Dihydrofolate reductase [17]): 0.0025 nM; T/C (Mus musculus [18]): 23%; IC50 (Dihydrofolate reductase [19]): 0.00019 nM; Km (Homo sapiens): 82 µM; Tumor volume (Mus musculus [20]): 62 mm**3 |
| CN(Cc1cnc2nc(N)nc(N)c2c1)c1ccc(C(=O)NC(CCC(=O)O)C(=O)O)c2ccccc12 (centres undefined) | 2.3 | 1.5 | 780 | – | – | 23 | 1.9 | – |
| Nc1nc(N)c2cc(CNc3ccc(C(=O)NC(CCC(=O)O)C(=O)O)c4c3CCCC4)cnc2n1 (centres undefined) | 16 | 17 | 600 | 0.0131 | 0.01 | 16 | 33 | – |
| Nc1nc(N)c2cc(CNc3ccc(C(=O)NC(CCC(=O)O)C(=O)O)c4ccccc34)cnc2n1 (centres undefined) | 4.2 | 1.4 | 1520 | 0.00365 | 0.01 | 21 | 3.9 | IC50 (Dihydrofolate reductase [21]): 0.00053 nM |
